Broadly, the IC50 is the point on the concentration scale where inhibition reaches its midpoint. A low value points to higher potency. A word on the inhibition: it is the share of the control response that was lost under treatment. High values mean a response far below the control, low ones a response near the control. As a reminder, the inhibition in vivo is the relative decrease from the control value, in per cent.

The subject of data set [1] is J774.A1. Kind of data set: Inhibition of LPS-induced nitric oxide production in mouse J774A.1 cells pre-incubated for 1 hr followed by LPS stimulation for 24 hrs by Griess reagent based assay. In kind it is functional, cell-based. Put shortly: (§1)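 RAW 264.7 and J774A.1 cells handled in parallel. Viability was read at 50 µM alongside the LPS-stimulated NO (Griess) assay. Values are from three independent experiments, each run in triplicate.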
Background: Nitrite, measured by Griess reagent, commonly stands in for NO production.

Data set [2] is described as follows: Cytotoxicity against mouse J774A.1 cells assessed as cell viability at 50 uM after 24 hrs by MTT assay. The settings on record: read-out: Activity. In kind it is cell-based, J774.A1. Put shortly:
as §1
In general terms: Formazan colour is commonly taken as a measure of viable cells.

In data set [3] the test system is J774.A1. In words: Inhibition of IL-1beta production in mouse J774A.1 cells at 30 uM incubated for 12 hrs by sandwich immunoassay. The settings on record: J774.A1, 12 h. The class given is functional. Put shortly: (§2)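 In RAW 264.7 and J774A.1 macrophages, TNF-α and IL-1β were quantified. Single-point data are % inhibition at 30 µM; otherwise IC50 in µM. Values are from three separate experiments, each in triplicate.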

Data set [4] concerns RAW264.7. In words: Inhibition of TNFalpha production in mouse RAW264.7 cells at 30 uM incubated for 6 hrs by sandwich immunoassay. The settings on record: RAW264.7, 6 h. In kind it is functional. A digest of the protocol: as §2
Data set [5] is described as follows: Cytotoxicity against mouse RAW264.7 cells assessed as cell viability at 50 uM after 24 hrs by MTT assay. The settings on record: read-out: Activity. In kind it is cell-based. A digest of the protocol:
as §1

For data set [6], the system named is J774.A1. Kind of data set: Inhibition of TNFalpha production in mouse J774A.1 cells at 30 uM incubated for 6 hrs by sandwich immunoassay. In kind it is functional. The settings on record: J774.A1, 6 h. A digest of the protocol: as §2
Data set [7] concerns RAW264.7. In words: Inhibition of LPS-induced nitric oxide production in mouse RAW264.7 cells pre-incubated for 1 hr followed by LPS stimulation for 24 hrs by Griess reagent based assay. The class given is functional, cell-based. A digest of the protocol: as §1
The subject of data set [8] is RAW264.7. Kind of data set: Inhibition of IL-1beta production in mouse RAW264.7 cells at 30 uM incubated for 12 hrs by sandwich immunoassay. In kind it is functional. The settings on record: RAW264.7, 12 h. Put shortly: as §2
Data set [9] concerns Rattus norvegicus. In words: Antiinflammatory activity in Sprague-Dawley rat assessed as inhibition of carrageenan-induced paw edema at 150 umol/kg, po administered 1 hr before carrageenan injection and measured 5 hrs post carrageenan challenge. A general note: The carrageenan paw model is a standard test of acute inflammation.
Data set [10] has as its system RAW264.7. Kind of data set: Inhibition of IL-1beta production in mouse RAW264.7 cells incubated for 12 hrs by sandwich immunoassay. The class given is functional, cell-based. The settings on record: RAW264.7, 12 h. A digest of the protocol: as §2
The subject of data set [11] is RAW264.7. Kind of data set: Inhibition of TNFalpha production in mouse RAW264.7 cells incubated for 6 hrs by sandwich immunoassay. The class given is functional, cell-based. The settings on record: RAW264.7, 6 h. A digest of the protocol:
as §2

Data set [12] relates to Rattus norvegicus. In words: Antiinflammatory activity in Sprague-Dawley rat assessed as inhibition of LPS-induced TNFalpha production at 150 umol/kg, po pre-administered at interval of 12 hrs followed by LPS-stimulation 2 hrs after final dose and measured 2 hrs post LPS challenge by ELISA method. The class given is functional.
Data set [13] concerns Rattus norvegicus. Kind of data set: Antiinflammatory activity in Sprague-Dawley rat assessed as inhibition of carrageenan-induced paw edema at 150 umol/kg, po administered 1 hr before carrageenan injection and measured 3 hrs post carrageenan challenge.
In data set [14] the test system is Rattus norvegicus. Kind of data set: Antiinflammatory activity in Sprague-Dawley rat assessed as inhibition of LPS-induced IL-1beta production at 150 umol/kg, po pre-administered at interval of 12 hrs followed by LPS-stimulation 6 hrs after final dose and measured 2 hrs post LPS challenge by ELISA method. The class given is functional.
For data set [15], the system named is J774.A1. In words: Inhibition of IL-1beta production in mouse J774A.1 cells incubated for 12 hrs by sandwich immunoassay. The class given is functional, cell-based. The settings on record: J774.A1, 12 h. Put shortly:
as §2

Data set [16] relates to J774.A1. In words: Inhibition of TNFalpha production in mouse J774A.1 cells incubated for 6 hrs by sandwich immunoassay. The class given is functional, cell-based. The settings on record: J774.A1, 6 h. A digest of the protocol: as §2

Regarding `COc1ccccc1C1CC(=O)c2ccccc2O1` (centres undefined), the IC50 stood at 44.5 µM in [1] and 47.3 µM in [7]. Moreover, the viability at 24 h, 50 µM turned out to be 89.3% in [2] and 84.3% in [5]. The inhibition at 30 µM in data set [3] stood at 38.3%; in data set [4], 37.3%; in data set [6] it was 34.5%; in [8], 37.3%.

In the case of `CCOc1ccccc1C1CC(=O)c2ccccc2O1` (centres undefined), the results for the IC50 in data set [1] and in data set [7] were 38.8 µM and 38.5 µM, respectively. The viability at 24 h, 50 µM in data set [2] amounted to 92.7%; in data set [5], 82.6%. In addition, the inhibition at 30 µM in data set [3] is 27.7%; in data set [4] it was 38.5%; in [6] it was 38.8%; in data set [8], 29.6%.

With `CCCOc1ccccc1C1CC(=O)c2ccccc2O1` (centres undefined), the IC50 in data set [1] was 44.6 µM; in data set [7], 46 µM. The viability at 24 h, 50 µM was determined as 93.6% in data set [2] and 91.7% in [5]. Besides, the inhibition at 30 µM in data set [3] came out at 43.6%; in [4] it was 46%; in [6], 44.6%; in data set [8], 45.7%.

As for `CCCCOc1ccccc1C1CC(=O)c2ccccc2O1` (centres undefined), the figures for the IC50 in [1] and in [7] were 47.7 µM and 48.7 µM, respectively. In addition, the figures for the viability at 24 h, 50 µM in data set [2] and in [5] were 95.5% and 78.3%, respectively. The inhibition at 30 µM in data set [3] was 42.5%; in data set [4] it was 48.7%; in data set [6], 47.7%; in [8], 19.3%.

On to `CC(C)COc1ccccc1C1CC(=O)c2ccccc2O1` (centres undefined), for which the IC50 stood at 33.2 µM in data set [1] and 36.7 µM in data set [7]. Moreover, the viability at 24 h, 50 µM in data set [2] stood at 84.5%; in data set [5], 83.3%. Moreover, the inhibition at 30 µM in data set [3] was 33.5%; in data set [4] it was 36.7%; in [6], 33.2%; in data set [8], 30.4%.

Consider `CCCCCOc1ccccc1C1CC(=O)c2ccccc2O1` (centres undefined), for which the IC50 in data set [1] came to 39.3 µM; in [7], 39.2 µM. Moreover, the viability at 24 h, 50 µM in data set [2] turned out to be 92.1%; in [5], 90.3%. Also, the inhibition at 30 µM in data set [3] is 40.1%; in [4] it was 39.2%; in data set [6], 39.3%; in [8], 41.3%.

Take `CC(C)CCOc1ccccc1C1CC(=O)c2ccccc2O1` (centres undefined): the IC50 in data set [1] came out at 42.6 µM; in [7], 39.2 µM. The viability at 24 h, 50 µM was determined as 88.6% in data set [2] and 81.6% in data set [5]. Further, the inhibition at 30 µM was determined as 43.6% in data set [3], 39.2% in data set [4], 42.6% in [6] and 47.6% in data set [8].

For the compound `CC(C)=CCOc1ccccc1C1CC(=O)c2ccccc2O1` (centres undefined), the IC50 worked out at 34.3 µM in data set [1] and 32.7 µM in data set [7]. For the same compound, the viability at 24 h, 50 µM in data set [2] was 92.3%; in data set [5] it was 94.8%. For the same compound, the inhibition at 30 µM in data set [3] turned out to be 40.3%; in [4] it was 41.7%; in data set [6], 31.7%; in data set [8] it was 41.8%.

Take `C=CCOc1ccccc1C1CC(=O)c2ccccc2O1` (centres undefined): the IC50 in [1] is 38.6 µM; in data set [7] it was 37.8 µM. Also, the viability at 24 h, 50 µM in [2] was 84%; in data set [5], 89.3%. Besides, the inhibition at 30 µM in [3] turned out to be 47%; in data set [4], 47.8%; in data set [6] it was 38.6%; in data set [8] it was 49.3%.

For the compound `O=C1CC(c2ccccc2OCc2ccccc2)Oc2ccccc21` (centres undefined), the inhibition in vivo at 150 µmol/kg in data set [9] came out at 35.7%; in [12], 32.1%; in [13] it was 9.8%; in data set [14] it was 28.4%. Also, the IC50 was determined as 25.2 µM in data set [10]; 23.2 µM in data set [1]; 20.1 µM in [11]; 18.9 µM in data set [7]; 24.5 µM in data set [15]; 22.4 µM in data set [16]. Besides, the viability at 24 h, 50 µM in data set [2] turned out to be 96.5%; in data set [5], 91.2%. For the same compound, the inhibition at 30 µM in data set [3] came out at 91.5%; in data set [4], 86.1%; in data set [6], 83.1%; in data set [8], 93.2%.

For `CC(C)c1ccc(COc2ccccc2C2CC(=O)c3ccccc3O2)cc1` (centres undefined), the inhibition in vivo at 150 µmol/kg in data set [9] was found to be 32.3%; in data set [12], 30.3%; in [13] it was 18%; in data set [14], 24.6%. The IC50 in [10] was found to be 25.1 µM; in data set [1], 28.6 µM; in [11], 23.7 µM; in data set [7], 27.1 µM; in [15] it was 23.1 µM; in data set [16] it was 23.2 µM. The results for the viability at 24 h, 50 µM in data set [2] and in [5] were 99.7% and 92.5%, respectively. For the same compound, the inhibition at 30 µM was 91.7% in data set [3], 80.6% in data set [4], 78.6% in data set [6] and 91.5% in data set [8].

With `O=C1CC(c2ccccc2OCc2ccc(F)cc2)Oc2ccccc21` (centres undefined), the inhibition in vivo at 150 µmol/kg in data set [9] amounted to 50.5%; in [12], 55.4%; in [13], 18.2%; in data set [14], 43.6%. Besides, the IC50 in [1] came to 25.5 µM; in data set [11], 17.7 µM; in data set [7] it was 28.2 µM; in [16], 18.2 µM. For the same compound, the viability at 24 h, 50 µM in data set [2] is 91.1%; in [5], 95.2%. Further, the inhibition at 30 µM in [3] stood at 42.1%; in data set [4] it was 92.7%; in data set [6], 94.1%; in data set [8], 45.2%.

With `O=C1CC(c2ccccc2OCc2cccc(F)c2)Oc2ccccc21` (centres undefined), the inhibition in vivo at 150 µmol/kg in data set [9] is 39.5%; in data set [12], 49.6%; in data set [13], 5.2%; in [14], 39.2%. The IC50 in data set [10] was 27.4 µM; in data set [1] it was 13.2 µM; in [11] it was 19.8 µM; in data set [7], 15.6 µM; in data set [15], 30.2 µM; in [16], 20.1 µM. For the same compound, the results for the viability at 24 h, 50 µM in [2] and in data set [5] were 92.7% and 90.3%, respectively. For the same compound, the inhibition at 30 µM is 92.7% in [3], 91.6% in [4], 96.2% in data set [6] and 93.3% in data set [8].

On to `COCOc1ccccc1C1CC(=O)c2ccccc2O1` (centres undefined), for which the figures for the IC50 in [1] and in data set [7] were 35.2 µM and 32.6 µM, respectively. The results for the viability at 24 h, 50 µM in data set [2] and in data set [5] were 99.4% and 92.2%, respectively. Besides, the inhibition at 30 µM in data set [3] is 33.3%; in data set [4] it was 48.6%; in data set [6], 45.2%; in data set [8], 35.2%.

For `C[C@@H]1C[C@H]2[C@@H]3CCC4=CC(=O)C=C[C@]4(C)[C@@]3(F)[C@@H](O)C[C@]2(C)[C@@]1(O)C(=O)CO` [DEXAMETHASONE], the half-maximal inhibitory concentration (IC50) came to 0.04 µM in [11], 22 µM in [15] and 0.4 µM in data set [16]. For the same compound, the inhibition in vivo at 150 µmol/kg in data set [12] amounted to 73.4%; in [14], 62.5%.

For `CC(C)Cc1ccc(C(C)C(=O)O)cc1` (centres undefined) [IBUPROFEN], the inhibition in vivo at 150 µmol/kg was found to be 41.4% in [9] and 30.5% in data set [13].
